Assay results as given in PMC368434 (BMC Gastroenterology, 2004).

Columns and labels:
[1] = molecular target: pig gastric microsomal H,K-ATPase (Sus scrofa, UniProt P19156); assay: H,K-ATPase assay; assay type: biochemical; conditions: for Attenuation of H,K-ATPase activity: non-physiological concentrations greater than 10^-7 M (up to 1 μM); for Inhibitory activity against H,K-ATPase: physiological concentrations (10^-9–10^-8 M)
[2] = test system: gastric H,K-ATPase; conditions: cited from earlier work; for IC50: read-out: IC50, gastric proton pump activity
[3] = test system: rabbit gastric parietal cells; assay: Acid accumulation assay; assay type: cell-based; conditions: up to concentrations of 10^-4 M (data not shown)
[4] = test system: dogs; conditions: cited from earlier work
[5] = 14C-labeled ML 3000, rats; cited from earlier work
[6] = test system: guinea-pig ileum; conditions: cited from earlier work
[7] = test system: cats; conditions: cited from earlier work
[8] = test system: rat stomach and blood; conditions: cited from earlier work
[9] = test system: gastric damage; conditions: up to 100 mg/kg/d p.o., rat; cited from earlier work
[10] = test system: bacteria or mammalian cells; rat bone marrow cells; conditions: cited from earlier work
[11] = test system: IL-8 secretion by human gastric adenocarcinoma (AGS) cells; assay: IL-8 secretion by AGS cells; assay type: cell-based; conditions: 24 h, read-out: IC50, inhibition of baseline IL-8 secretion
In short: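 AGS cells in Ham's F-12 with 10% FBS and antibiotics (37°C, 5% CO2), passages 42–56. Seeded at 50,000 cells/100 μl/well and attached 18 hr, then exposed to test compound with or without IL-1β (1 ng/ml) for 24 hr. Medium IL-8 measured by ELISA. Solvent controls included, solvents <1% final. Triplicates, ≥3 experiments; IC50 from three-parameter logistic fit.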

[12] = test system: rat; conditions: cited from earlier work

pig gastric microsomal H,K-ATPase, sequence (P19156 2-1034 limits assumed): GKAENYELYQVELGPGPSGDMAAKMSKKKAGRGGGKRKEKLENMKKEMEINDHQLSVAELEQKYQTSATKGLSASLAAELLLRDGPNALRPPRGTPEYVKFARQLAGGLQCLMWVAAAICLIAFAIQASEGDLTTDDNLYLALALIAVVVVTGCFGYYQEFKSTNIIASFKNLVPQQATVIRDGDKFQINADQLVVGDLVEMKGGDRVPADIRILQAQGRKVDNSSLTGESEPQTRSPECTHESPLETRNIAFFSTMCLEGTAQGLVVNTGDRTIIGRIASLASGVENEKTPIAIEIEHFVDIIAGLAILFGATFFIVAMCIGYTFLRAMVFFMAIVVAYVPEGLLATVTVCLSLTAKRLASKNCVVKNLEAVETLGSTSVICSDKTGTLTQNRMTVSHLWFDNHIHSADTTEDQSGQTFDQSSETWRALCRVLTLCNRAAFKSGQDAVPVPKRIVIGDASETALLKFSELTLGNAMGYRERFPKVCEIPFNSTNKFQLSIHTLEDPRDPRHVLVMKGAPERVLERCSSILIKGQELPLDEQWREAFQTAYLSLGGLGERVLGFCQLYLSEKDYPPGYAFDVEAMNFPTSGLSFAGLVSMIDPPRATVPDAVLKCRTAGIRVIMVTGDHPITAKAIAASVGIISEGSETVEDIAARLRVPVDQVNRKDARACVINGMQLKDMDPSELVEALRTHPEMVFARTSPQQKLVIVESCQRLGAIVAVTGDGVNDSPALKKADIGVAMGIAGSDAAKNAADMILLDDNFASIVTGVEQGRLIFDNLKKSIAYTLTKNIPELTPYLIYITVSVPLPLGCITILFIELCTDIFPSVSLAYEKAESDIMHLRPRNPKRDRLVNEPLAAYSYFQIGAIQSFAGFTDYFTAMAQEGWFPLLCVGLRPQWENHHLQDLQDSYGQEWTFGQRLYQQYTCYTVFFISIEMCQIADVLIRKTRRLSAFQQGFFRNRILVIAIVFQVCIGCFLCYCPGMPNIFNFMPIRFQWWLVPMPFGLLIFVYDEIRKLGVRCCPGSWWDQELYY
pig gastric microsomal H,K-ATPase, sequence (P18434 whole entry partner): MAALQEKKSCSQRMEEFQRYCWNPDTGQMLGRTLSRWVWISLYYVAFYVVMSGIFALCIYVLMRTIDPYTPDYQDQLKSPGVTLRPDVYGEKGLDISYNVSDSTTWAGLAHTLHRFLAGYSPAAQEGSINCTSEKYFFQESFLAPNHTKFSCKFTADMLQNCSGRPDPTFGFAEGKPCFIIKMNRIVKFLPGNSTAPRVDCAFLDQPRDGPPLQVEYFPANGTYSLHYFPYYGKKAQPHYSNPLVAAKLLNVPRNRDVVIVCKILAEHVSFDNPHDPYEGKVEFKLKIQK

CCCCC/C=C\C\C=C/C=C/C=C/[C@@H](SC[C@H](N)C(=O)NCC(=O)O)[C@@H](O)CCCC(=O)O [LTD4, leukotriene D4]
Attenuation of H,K-ATPase activity [1]: significant attenuation
Inhibitory activity against H,K-ATPase [1]: neither leukotriene showed any inhibitory activity

CCCCC/C=C\C/C=C\C/C=C\C/C=C\CCCC(=O)O [Arachidonic acid]
IC50 [1]: 16.7 µM

CCCCC[C@H](O)/C=C/[C@H]1[C@H](O)CC(=O)[C@@H]1C/C=C\CCCC(=O)O [PGE2, prostaglandin E2]
IC50 [1]: 15 µM
Inhibitory effect on pig gastric H,K-ATPase ([2]; pig, previous study): no inhibitory effect

COCCCOc1ccnc(C[S+]([O-])c2nc3ccccc3[nH]2)c1C (centres unmarked) [rabeprazole]
IC50 [2]: 0.072 µM

COC(=O)c1cc2nc([S+]([O-])Cc3ncccc3C)[nH]c2cc1C (centres unmarked) [picoprazole]
IC50 [2]: 2 µM

CS(=O)(=O)Nc1ccc([N+](=O)[O-])cc1OC1CCCCC1 [NS 398]
Inhibitory effect on microsomal H,K-ATPase activity ([1]; concentrations up to 10^-4 M): without inhibitory effects
Effect on acid accumulation by isolated rabbit parietal cells [3]: no effect

CC1(C)Cc2c(-c3ccccc3)c(-c3ccc(Cl)cc3)c(CC(=O)O)n2C1 [ML 3000, [2,2-dimethyl-6-(4-chlorophenyl)-7-phenyl-2,3-dihydro-1H-pyrrolizine-5-yl]-acetic acid]
Cardiovascular or respiratory effects [4]: no cardiovascular or respiratory effects
Distribution and excretion [5]: enterohepatic circulation and glucuronide conjugation
Spasmogenic response [6]: weak spasmogenic response
Neuromuscular function [7]: without affect
IC50 [1]: 16.4 µM
Effect of ML 3000 acidification on H,K-ATPase inhibitory profile ([1]; ML 3000 titrated to pHs 2.0 to 7.4 for 30 min, 16.6 μM final concentration): no significant effect
Reversibility of H,K-ATPase inhibition ([1]; dilution from 100 μM to 3.3 μM): reversible
Gastric mucosal injury [8]: no gastric mucosal injury
Leukocyte adherence in mesenteric venules [8]: no effect
Gastric prostaglandin E2 synthesis ([8]; rat stomach and blood): reduces
Inhibition of gastric or blood leukotriene B4 synthesis ([8]; rat): not detected
Gastric damage [9]: no gastric damage
Genotoxicity: gene mutation frequencies in bacteria or mammalian cells, unscheduled DNA synthesis, chromosomal aberrations in rat bone marrow cells [10]: no effects
IC50 [11]: 0.46 µM
Gastric damage and peristaltic disturbance ([12]; animal models): neither gastric damage nor peristaltic disturbance
Rat locomotor activity or hexobarbital-induced sleep [12]: did not affect
Cardiovascular or respiratory effects ([12]; rat): no cardiovascular or respiratory effects
Urine output ([12]; rats): small transient reduction

COc1ccc2c(c1)c(CC(=O)O)c(C)n2C(=O)c1ccc(Cl)cc1 [indomethacin]
Inhibitory effect on microsomal H,K-ATPase activity ([1]; concentrations up to 10^-4 M): without inhibitory effects
Ki ([2]; read-out: Ki, inhibition of gastric H,K-ATPase): 670 µM

CCCCC/C=C\C[C@@H](O)/C=C/C=C/C=C\[C@@H](O)CCCC(=O)O [LTB4, leukotriene B4]
Attenuation of H,K-ATPase activity [1]: significant attenuation
Inhibitory activity against H,K-ATPase [1]: neither leukotriene showed any inhibitory activity

Cc1c(OCC(F)(F)F)ccnc1C[S+]([O-])c1nc2ccccc2[nH]1 (centres unmarked) [lansoprazole]
IC50 [2]: 2.1 µM

CC(=O)Oc1ccccc1C(=O)O [acetyl salicylic acid]
Inhibitory effect on microsomal H,K-ATPase activity ([1]; concentrations up to 10^-3 M): without inhibitory effects
Effect on acid accumulation by isolated rabbit parietal cells [3]: no effect

COc1ccc2cc([C@H](C)C(=O)O)ccc2c1 [naproxen]
Inhibitory effect on microsomal H,K-ATPase activity ([1]; concentrations up to 10^-4 M): without inhibitory effects
